One compound from ChEMBL document CHEMBL4610127, “Novel Autotaxin Inhibitor for the Treatment of Idiopathic Pulmonary Fibrosis: A Clinical Candidate Discovered Using DNA-Encoded Chemistry” (J Med Chem, 2020) can be followed below.

The IC50 is the concentration needed to halve the response being measured. By AUC(0-t) is commonly meant the area under the concentration-time curve up to a stated or last time point. The low end stands for low exposure, the high end for high exposure. For orientation: Cmax means the peak of the concentration-time curve. As a reminder, the half-life is how long it takes for the measured level to halve. Lower therefore signals fast loss. For orientation: bioavailability means the share of a dose that reaches the circulation, judged against a reference dose that is usually intravenous. High values mean good availability, low ones poor availability.

Data set [1] is described as follows: Volume of distribution at steady state in dog at 1 mg/kg, iv. The note with it: in vivo, read-out: Vdss. Type of data set: ADME, organism-based, Canis lupus familiaris.
In the next data set the target is Cytochrome P450 2D6 (Homo sapiens, UniProt P10635). The data set is described as follows: Inhibition of CYP2D6 (unknown origin). Type of data set: ADME.
Data set [2] is described as follows: Volume of distribution at steady state in rat at 1 mg/kg, iv. The class given is ADME, organism-based. The note with it: in vivo, read-out: Vdss.
For the next data set, the target named is Autotaxin (Mus musculus, UniProt Q9R1E6). The data set is described as follows: Inhibition of autotaxin in mouse plasma assessed as reduction in LPA (18:2) production incubated for 2 hrs LC-MS-/MS analysis. Type of data set: cell-free.
A further data set deals with Mus musculus. The data set is described as follows: Anti-fibrotic activity in C57BL/6 mouse model of bleomycin-induced lung fibrosis assessed as reduction in hydroxyproline levels at 100 to 300 mg/kg, po BID dosed until day 21 starting one day prior to bleomycin treatment. Type of data set: functional, organism-based. The method, boiled down: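 Mice given oral BID doses (30, 100 or 300 mg/kg) starting one day before bleomycin. Killed 21 days after bleomycin; lung fibrosis scored by hydroxyproline in one group. GLPG1690 at 30 and 100 mg/kg BID as control. Hydroxyproline plotted per mouse; medians and p-values against bleomycin + vehicle.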

The target of another data set is Cytochrome P450 2C9 (Homo sapiens, UniProt P11712). Briefly: Inhibition of CYP2C9 (unknown origin). The class given is ADME.
Data set [3] in a line: AUClast in mouse at 10 mg/kg, po. Type of data set: ADME, organism-based. Also noted: dose 10 mg/kg, time 0 - last, route oral. The settings on record: in vivo.
The nature of data set [4]: Cmax in dog at 1 mg/kg, po. The settings on record: in vivo. The class given is ADME, organism-based, Canis lupus familiaris. On the set-up: dose 1 mg/kg, route oral.
Data set [5] has as its target Lysophosphatidic acid receptor 1 (Homo sapiens, UniProt Q92633). Briefly: Inhibition of LPAR1 (unknown origin).
Data set [6] concerns the target T1, Ectonucleotide pyrophosphatase/phosphodiesterase family member 1 (Homo sapiens, UniProt P22413).
T1 sequence (P22413 whole entry): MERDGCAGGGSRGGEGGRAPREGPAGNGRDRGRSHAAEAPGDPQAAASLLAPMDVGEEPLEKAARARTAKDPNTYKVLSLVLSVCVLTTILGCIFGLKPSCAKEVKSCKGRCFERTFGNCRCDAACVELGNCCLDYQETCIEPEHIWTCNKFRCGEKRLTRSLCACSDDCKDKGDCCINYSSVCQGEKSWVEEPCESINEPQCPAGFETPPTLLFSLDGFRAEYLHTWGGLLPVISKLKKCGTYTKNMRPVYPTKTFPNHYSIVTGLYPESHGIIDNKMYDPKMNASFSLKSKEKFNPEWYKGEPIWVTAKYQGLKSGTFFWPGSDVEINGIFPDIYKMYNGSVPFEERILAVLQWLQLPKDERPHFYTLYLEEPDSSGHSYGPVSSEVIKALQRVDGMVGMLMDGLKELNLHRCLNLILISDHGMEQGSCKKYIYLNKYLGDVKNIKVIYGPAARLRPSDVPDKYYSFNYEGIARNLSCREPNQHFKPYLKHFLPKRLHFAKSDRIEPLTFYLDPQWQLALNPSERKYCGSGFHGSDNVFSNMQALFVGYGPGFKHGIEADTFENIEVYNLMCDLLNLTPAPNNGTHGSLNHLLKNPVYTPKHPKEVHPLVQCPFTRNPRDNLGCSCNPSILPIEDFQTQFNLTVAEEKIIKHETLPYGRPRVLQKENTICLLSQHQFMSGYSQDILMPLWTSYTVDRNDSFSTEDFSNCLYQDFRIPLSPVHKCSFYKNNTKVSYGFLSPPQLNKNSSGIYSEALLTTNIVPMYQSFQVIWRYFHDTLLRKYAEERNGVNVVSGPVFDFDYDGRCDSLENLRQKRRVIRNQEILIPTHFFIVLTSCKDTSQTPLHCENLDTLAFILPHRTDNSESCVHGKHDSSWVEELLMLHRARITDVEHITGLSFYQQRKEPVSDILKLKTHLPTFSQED
Briefly: Inhibition of ENPP1 (unknown origin).

A further data set has as its target Cytochrome P450 2C19 (Homo sapiens, UniProt P33261). Briefly: Inhibition of CYP2C19 (unknown origin). The class given is ADME.
The nature of data set [7]: Half life in rat at 1 mg/kg, iv. The class given is ADME, organism-based. The note with it: in vivo.
Data set [8] is described as follows: AUClast in rat at 5 mg/kg, po. Type of data set: ADME, organism-based. Also noted: dose 5 mg/kg, route oral, time 0 - last. The settings on record: in vivo.
Data set [9] can be described thus: Cmax in rat at 5 mg/kg, po. Type of data set: ADME, organism-based. Also noted: dose 5 mg/kg, route oral. The settings on record: in vivo.
A short description of data set [10]: Time above IC90 in mouse at 30 mg/kg, po. The class given is ADME, organism-based. The settings on record: in vivo.
Data set [11] in a line: Oral bioavailability in mouse at 10 mg/kg. The class given is ADME, organism-based. The note with it: in vivo.
Data set [12] in a line: Oral bioavailability in rat at 5 mg/kg. The class given is ADME, organism-based. The note with it: in vivo.
Another data set concerns the target Cytochrome P450 3A4 (Homo sapiens, UniProt P08684). Briefly: Inhibition of CYP3A4 (unknown origin). The class given is ADME.
A short description of data set [13]: Half life in dog at 1 mg/kg, iv. Type of data set: ADME, organism-based, Canis lupus familiaris. The note with it: in vivo.

Active and inactive are the calls of the source. The rule behind the calls is not given here. Some results are limits rather than exact numbers.

Sequence of Lysophosphatidic acid receptor 1 (Q92633 whole entry): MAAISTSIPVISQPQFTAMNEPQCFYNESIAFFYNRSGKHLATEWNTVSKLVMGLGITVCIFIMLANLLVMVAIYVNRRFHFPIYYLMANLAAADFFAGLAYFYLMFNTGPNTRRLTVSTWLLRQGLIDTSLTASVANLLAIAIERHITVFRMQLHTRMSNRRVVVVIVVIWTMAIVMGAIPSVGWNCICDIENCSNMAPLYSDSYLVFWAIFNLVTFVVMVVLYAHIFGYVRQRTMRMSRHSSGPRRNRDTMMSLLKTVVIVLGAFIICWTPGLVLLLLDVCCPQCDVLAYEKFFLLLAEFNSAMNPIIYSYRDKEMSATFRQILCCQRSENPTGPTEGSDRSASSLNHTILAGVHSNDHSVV
Sequence of Cytochrome P450 2C9 (P11712 whole entry): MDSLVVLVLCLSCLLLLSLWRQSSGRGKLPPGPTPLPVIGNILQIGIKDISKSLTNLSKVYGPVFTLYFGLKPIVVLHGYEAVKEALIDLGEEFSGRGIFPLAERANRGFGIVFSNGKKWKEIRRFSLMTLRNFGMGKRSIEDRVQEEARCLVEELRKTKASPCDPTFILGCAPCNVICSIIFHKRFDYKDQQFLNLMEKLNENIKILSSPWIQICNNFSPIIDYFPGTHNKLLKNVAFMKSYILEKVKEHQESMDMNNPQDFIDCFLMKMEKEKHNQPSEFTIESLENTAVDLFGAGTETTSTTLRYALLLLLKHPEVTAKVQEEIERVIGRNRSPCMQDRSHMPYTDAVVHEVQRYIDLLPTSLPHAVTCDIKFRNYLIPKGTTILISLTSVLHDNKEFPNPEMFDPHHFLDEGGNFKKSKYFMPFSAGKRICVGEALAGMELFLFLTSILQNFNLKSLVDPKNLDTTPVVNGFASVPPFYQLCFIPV
Sequence of Cytochrome P450 3A4 (P08684 whole entry): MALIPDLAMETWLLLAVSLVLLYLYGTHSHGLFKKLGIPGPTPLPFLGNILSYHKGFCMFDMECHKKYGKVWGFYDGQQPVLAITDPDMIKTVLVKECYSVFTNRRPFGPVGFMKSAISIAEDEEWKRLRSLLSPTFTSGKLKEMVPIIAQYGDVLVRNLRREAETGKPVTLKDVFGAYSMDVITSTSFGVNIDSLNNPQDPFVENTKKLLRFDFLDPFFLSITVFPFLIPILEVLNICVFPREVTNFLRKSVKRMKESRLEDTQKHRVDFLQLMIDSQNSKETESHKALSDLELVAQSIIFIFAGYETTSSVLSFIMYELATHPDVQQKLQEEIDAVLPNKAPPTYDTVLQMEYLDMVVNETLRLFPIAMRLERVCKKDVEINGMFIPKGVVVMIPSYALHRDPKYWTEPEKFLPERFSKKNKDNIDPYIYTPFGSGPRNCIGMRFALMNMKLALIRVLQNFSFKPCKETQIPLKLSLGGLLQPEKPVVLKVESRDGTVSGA
Sequence of Cytochrome P450 2D6 (P10635 whole entry): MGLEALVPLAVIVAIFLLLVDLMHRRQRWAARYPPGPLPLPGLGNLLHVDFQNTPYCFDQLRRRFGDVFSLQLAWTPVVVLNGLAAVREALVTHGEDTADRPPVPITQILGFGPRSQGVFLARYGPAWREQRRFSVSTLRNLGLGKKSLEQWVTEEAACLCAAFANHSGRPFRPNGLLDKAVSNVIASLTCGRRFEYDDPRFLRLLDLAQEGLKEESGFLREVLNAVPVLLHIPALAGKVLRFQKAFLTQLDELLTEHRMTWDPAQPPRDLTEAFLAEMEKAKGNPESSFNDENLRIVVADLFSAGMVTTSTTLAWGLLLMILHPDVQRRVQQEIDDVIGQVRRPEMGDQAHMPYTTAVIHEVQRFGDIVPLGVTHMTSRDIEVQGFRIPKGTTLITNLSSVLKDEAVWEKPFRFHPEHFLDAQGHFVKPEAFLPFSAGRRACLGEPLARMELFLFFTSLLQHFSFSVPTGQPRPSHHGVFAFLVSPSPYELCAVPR
Sequence of Cytochrome P450 2C19 (P33261 whole entry): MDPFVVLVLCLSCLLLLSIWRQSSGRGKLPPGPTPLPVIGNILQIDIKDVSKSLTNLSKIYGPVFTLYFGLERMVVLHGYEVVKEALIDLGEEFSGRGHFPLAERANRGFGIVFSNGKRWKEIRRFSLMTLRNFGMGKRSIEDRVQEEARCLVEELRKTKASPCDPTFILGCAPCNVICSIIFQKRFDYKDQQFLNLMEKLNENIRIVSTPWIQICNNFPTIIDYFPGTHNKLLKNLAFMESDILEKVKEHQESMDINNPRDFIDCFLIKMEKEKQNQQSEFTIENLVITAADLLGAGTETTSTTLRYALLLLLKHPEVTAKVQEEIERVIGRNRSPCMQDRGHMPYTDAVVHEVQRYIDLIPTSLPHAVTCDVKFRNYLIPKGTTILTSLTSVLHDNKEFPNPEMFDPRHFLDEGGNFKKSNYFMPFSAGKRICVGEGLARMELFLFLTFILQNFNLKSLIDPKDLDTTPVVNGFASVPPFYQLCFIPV

With `CC(C)[C@@H](NC(=O)c1cc(C(F)(F)F)ccc1F)C(=O)N1CCC2(CC1)C(=O)N(C)C(=O)N2c1ccc2[nH]ncc2c1`, the Vd in data set [1] was found to be 0.655 L/kg; in data set [2] it was 1.98 L/kg. Further, the 50% inhibitory concentration (IC50) at Cytochrome P450 2D6 is greater than 50 µM; at Autotaxin it was 0.007 µM; on Cytochrome P450 2C9, 10.4 µM; in data set [5] it was greater than 10 µM; in [6] it was greater than 10 µM; on Cytochrome P450 2C19 it was 46 µM. Moreover, the IC50 against Cytochrome P450 3A4 is greater than 50 µM. Besides, the outcome with Mus musculus was Active. The AUC(0-t) was determined as 2590 ng·h/mL in data set [3] and 518 ng·h/mL in data set [8]. The Cmax in data set [4] worked out at 374 ng/mL; in data set [9], 160 ng/mL. The half-life is 1.5 h in data set [7] and 4.1 h in [13]. Further, the Time in [10] was determined as 12 h. In addition, the bioavailability came out at 81% in data set [11] and 24% in data set [12].
